Bioassay records: PubChem BioAssay, The Scripps Research Institute Molecular Screening Center
Only some compounds are listed: those with a hit (about 3% of all), similar ones and a draw of the others.
Wee1 stabilizer: human Wee1 degradation inhibition, primary screen. HeLa Luc-Wee1K328M stability, luciferase luminescence; 100% = proteasome inhibitor MG132 effect. reporter increase, % at 5 µM. 1.2% of 220,000 active. AID 1321;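 active = activation above the mean of all tested compounds plus 3 SD, set per screening run, cut at about 8.8% in these data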;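 note: cells exposed to compound for 20 h before luminescence read; 0% = DMSO alone and 100% = MG132 at 30 µM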
Target sequence (P30291 whole entry K328M): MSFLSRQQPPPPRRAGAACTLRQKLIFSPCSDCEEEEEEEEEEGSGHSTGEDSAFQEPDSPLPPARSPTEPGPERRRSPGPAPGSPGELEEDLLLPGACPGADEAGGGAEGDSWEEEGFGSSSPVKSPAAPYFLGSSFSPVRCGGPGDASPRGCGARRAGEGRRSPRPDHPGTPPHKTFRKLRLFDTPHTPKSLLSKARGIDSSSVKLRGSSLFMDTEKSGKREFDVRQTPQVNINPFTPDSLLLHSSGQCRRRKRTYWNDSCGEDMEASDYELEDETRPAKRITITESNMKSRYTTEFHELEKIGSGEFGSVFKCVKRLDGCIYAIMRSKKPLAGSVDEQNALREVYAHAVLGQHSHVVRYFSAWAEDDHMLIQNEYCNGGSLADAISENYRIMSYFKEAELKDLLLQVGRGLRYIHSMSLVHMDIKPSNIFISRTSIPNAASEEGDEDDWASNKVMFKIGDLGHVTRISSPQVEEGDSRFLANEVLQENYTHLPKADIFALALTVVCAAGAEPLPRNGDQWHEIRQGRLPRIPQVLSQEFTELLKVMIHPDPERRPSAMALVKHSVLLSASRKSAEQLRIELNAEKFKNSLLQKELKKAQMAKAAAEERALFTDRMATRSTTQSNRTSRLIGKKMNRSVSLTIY
Hsp70 act: Hsp70 transcriptional activation, primary screen. HeLa Hsp70 promoter luciferase reporter, luminescence; scaled: vehicle 0, proteasome-inhibitor control 100%. activation, % at 10 µM. 0.04% of 200,000 active;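 active = activation above the mean across all tested compounds plus 3 SD, cutoff set per campaign, cut at about 5.5% in these data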;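 note: 100% = MG132 at 30 µM as the positive control and 0% = DMSO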
NPY Y2 blocker: antagonists of human neuropeptide Y receptor Y2; inhibition, % at 2.7 µM; NPY-Y2 expressing cells, antagonist mode; 0.99% of 140,000 active; P49146; AID 793; in the data active = inhibition above about 17%;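 note: 0% = vehicle with agonist challenge and 100% = reference antagonist with challenge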
NPY Y1 blocker: NPY-Y1 (human) receptor antagonism; inhibition, % at 3.6 µM; HEK293-CNG Y1 cells, membrane potential fluorescence; NPY at EC95, then isoproterenol; AID 1040; 1% of 200,000 active;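 active = inhibition above the campaign mean inhibition of all tested compounds plus 3 SD, cut at about 20% in these data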;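 note: 0% = DMSO wells given NPY plus isoproterenol and 100% = isoproterenol alone without NPY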
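Material: HEK293 Y1/CNG channel cell line; also added: NPY (25 nM), isoproterenol (1 µM), Ro 20-1724 (25 µM); doses: one concentration, 3.6 µM, in 0.4% DMSO; schedule: compound incubation 1 h at room temperature, readout 45 min post-stimulation; technique: membrane potential fluorescence; measure: fluorescence ratio normalized to % inhibition between controls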
NPY1 pot ag: potentiators or agonists of human neuropeptide Y receptor Y1. activation, % at 3.6 µM. NPY-Y1 expressing cells, potentiator/agonist activation. P25929. 0.37% of 220,000 active. AID 1304; in the data active = activation above about 33%, passing the limit was not always enough;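 note: cells stimulated with NPY at EC10 then isoproterenol at EC100; 0% = low agonist plus stimulus and 100% = saturating agonist plus stimulus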
NPY2 pot ag: potentiators or agonists of human neuropeptide Y receptor Y2; P49146; cells expressing NPY-Y2, potentiator/agonist read-out; activation, % at 3.6 µM; 0.45% of 220,000 active; in the data active = activation above about 27%;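 note: cells stimulated with NPY near EC25 plus isoproterenol at EC100; 0% = vehicle plus submaximal agonist and 100% = vehicle plus saturating agonist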
NPY-Y1 pot conf: human NPY-Y1 potentiation or agonism, confirmation. AID 1546. 20% of 280 active. activation, % at 3.6 µM. cell-based NPY-Y1 potentiator/agonist assay. shares compounds with NPY1 pot ag; in the data active = activation above about 45%;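 note: cells challenged with NPY at its EC10 plus isoproterenol stimulus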
NPY-Y2 counter: potentiates or activates NPY-Y2, counter-screen for NPY-Y1 hits; shares compounds with NPY1 pot ag; HEK293-CNG cells, membrane-potential fluorescence (FLIPR), 1536-well; activation, % at 3.6 µM; 20% of 280 active; AID 1649; in the data active = activation above about 33%
NPY-Y1 ag: activates human NPY-Y1, counter-screen for NPY-Y1 potentiators | shares compounds with NPY1 pot ag | HEK293 Y1-CNGC, membrane potential fluorescence, agonist mode | activation, % at 3.6 µM | 50% of 280 active | AID 1697;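 active = percent activation above the mean of DMSO-only control wells plus 3 SD of those wells, cut at about 18% in these data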;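 note: cells challenged with isoproterenol plus Ro 20-1724 with no NPY in test wells; Y1 agonism lowers isoproterenol-driven cAMP and reduces probe fluorescence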
NPY-Y2 agonist: activates human NPY-Y2, counter-screen for NPY-Y1 hits | shares compounds with NPY1 pot ag | HEK293 Y2-CNGC, membrane potential fluorescence, agonist mode | activation, % at 3.6 µM | 67% of 280 active | AID 1698;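 active = activation above the solvent-only control wells' mean plus 3 SD, cut at about 11% in these data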;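 note: 0% = DMSO with isoproterenol and 100% = 40 nM NPY maximal response; agonism lowers cAMP so well fluorescence drops in active wells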
CNGC inh 2: counter-screen for NPY-Y1 potentiators or agonists: CNG channel inhibitors; inhibition, % at 3.6 µM; shares compounds with NPY1 pot ag; HEK293-CNG parental, isoproterenol cAMP, membrane potential fluorescence; 42% of 280 active; AID 1704;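 active = inhibition above the mean of stimulated solvent-only control wells plus 3 SD, cut at about 22% in these data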;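 note: 0% = isoproterenol-stimulated DMSO wells and 100% = unstimulated DMSO wells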
Active calls of the source: *.

What do the screens show for `CC1CCN(CCOCCOc2ccc(Br)cc2Cl)CC1`?
Wee1 stabilizer: -1; Hsp70 act: 0; NPY Y2 blocker: 7; NPY Y1 blocker: 3; NPY1 pot ag: -11; NPY2 pot ag: 6

How did COc1cc(/C=N\Nc2nc3ccccc3[nH]2)cc(OC)c1OC do in these assays?
Wee1 stabilizer: -4; Hsp70 act: 0; NPY Y2 blocker: 1; NPY Y1 blocker: 2; NPY1 pot ag: -20; NPY2 pot ag: -5

Results for O=[N+]([O-])c1cc(S(=O)(=O)N2CCCCCC2)ccc1Cl ?
Wee1 stabilizer: -1; Hsp70 act: 0; NPY Y1 blocker: -2; NPY1 pot ag: 41*; NPY2 pot ag: 31; NPY-Y1 pot conf: 16; NPY-Y2 counter: 22; NPY-Y1 ag: 16; NPY-Y2 agonist: 22*; CNGC inh 2: 56*

What do the screens show for `CC1(C)[C@H]2CC[C@]1(C)[C@@H](OC(=O)C[N+]1(C)CCOCC1)C2`?
Wee1 stabilizer: 3; NPY1 pot ag: 17; NPY2 pot ag: 17

Results for C(=Nc1ccc(Nc2ccccc2)cc1)c1ccc2ccccc2c1 ?
Wee1 stabilizer: -2; Hsp70 act: 0; NPY Y2 blocker: 4; NPY Y1 blocker: -8; NPY1 pot ag: 46*; NPY2 pot ag: 22; NPY-Y1 pot conf: -14; NPY-Y2 counter: -9; NPY-Y1 ag: 3; NPY-Y2 agonist: 0; CNGC inh 2: -1

How did Cn1nc(C(F)(F)F)c(-c2ccc(F)cc2)c1NC(=O)c1cccnc1 do in these assays?
Wee1 stabilizer: -1; NPY1 pot ag: -6; NPY2 pot ag: -10

What do the screens show for `OCCC1CN(Cc2ccccn2)CCN1C1CCCC1` (stereo not given)?
Wee1 stabilizer: 5; Hsp70 act: 0; NPY Y1 blocker: -3; NPY1 pot ag: 14; NPY2 pot ag: -17

What do the screens show for `O=C(Nc1ccc(OC(F)F)c(Cl)c1)c1ccccn1`?
Wee1 stabilizer: 1; Hsp70 act: 0; NPY Y1 blocker: -2; NPY1 pot ag: 39*; NPY2 pot ag: -3; NPY-Y1 pot conf: 10; NPY-Y2 counter: -4; NPY-Y1 ag: -9; NPY-Y2 agonist: -10; CNGC inh 2: 1

What do the screens show for `COc1ccc(/C=N/Nc2ncccc2[N+](=O)[O-])c(OC)c1`?
Wee1 stabilizer: -3; Hsp70 act: 0; NPY Y1 blocker: 0; NPY1 pot ag: -4; NPY2 pot ag: 7

Results for Cc1cc(C)cc(OCC(O)CN2CCN(Cc3ccc4c(c3)OCO4)CC2)c1 (stereo not given) ?
Wee1 stabilizer: -3; Hsp70 act: 0; NPY Y1 blocker: -2; NPY1 pot ag: 50*; NPY2 pot ag: 11; NPY-Y1 pot conf: -15; NPY-Y2 counter: -4; NPY-Y1 ag: -3; NPY-Y2 agonist: 8; CNGC inh 2: -11

Results for O=C(N/N=C/c1cccs1)c1cc(-c2ccncc2)nc2ccccc12 ?
Wee1 stabilizer: 3; Hsp70 act: 0; NPY Y2 blocker: 9; NPY Y1 blocker: 11; NPY1 pot ag: -7; NPY2 pot ag: -1

What do the screens show for `O=[N+]([O-])c1cc(S(=O)(=O)Nc2cccc(Cl)c2)ccc1N/N=C/c1ccc(N2CCOCC2)cc1`?
Wee1 stabilizer: -2; NPY1 pot ag: 66*; NPY2 pot ag: -6; NPY-Y1 pot conf: 53*; NPY-Y2 counter: 61*; NPY-Y1 ag: 44*; NPY-Y2 agonist: 61*; CNGC inh 2: 47*

How did CCOC(=O)C(C)(C)N(Cc1cccc(C)c1)S(=O)(=O)c1ccc(Cl)c([N+](=O)[O-])c1 do in these assays?
Wee1 stabilizer: 5; Hsp70 act: 0; NPY Y2 blocker: -3; NPY Y1 blocker: -9; NPY1 pot ag: 66*; NPY2 pot ag: 27; NPY-Y1 pot conf: 34; NPY-Y2 counter: 29; NPY-Y1 ag: 39*; NPY-Y2 agonist: 31*; CNGC inh 2: 46*

What do the screens show for `CCOCCCNC(=O)N[C@H](C(=O)OC)C(C)CC` (stereo not given in full)?
Wee1 stabilizer: -2; NPY1 pot ag: 9; NPY2 pot ag: 1

Results for COC(=O)c1ccc(NC(=O)CN2CCN(c3ccccc3C)CC2)cc1 ?
Wee1 stabilizer: 1; Hsp70 act: 0; NPY Y2 blocker: 10; NPY Y1 blocker: 13; NPY1 pot ag: 54*; NPY2 pot ag: 10; NPY-Y1 pot conf: -37; NPY-Y2 counter: -26; NPY-Y1 ag: -22; NPY-Y2 agonist: -4; CNGC inh 2: -27

What do the screens show for `CN(C)c1ccnc(Oc2ccccc2)c1C#N`?
Wee1 stabilizer: -2; Hsp70 act: 0; NPY Y2 blocker: -1; NPY Y1 blocker: 3; NPY1 pot ag: -13; NPY2 pot ag: 18

What do the screens show for `CC(C)Cn1c(N)c(C(=O)COC(=O)c2cnc(Cl)c(Cl)c2)c(=O)n(C)c1=O`?
Wee1 stabilizer: 3; Hsp70 act: 0; NPY Y1 blocker: -3; NPY1 pot ag: 42*; NPY2 pot ag: 24; NPY-Y1 pot conf: 38; NPY-Y2 counter: 42*; NPY-Y1 ag: 33*; NPY-Y2 agonist: 24*; CNGC inh 2: 16

What do the screens show for `CC(C)Cn1nnc2c(=O)oc3ccccc3c21`?
Wee1 stabilizer: 0; Hsp70 act: 0; NPY Y2 blocker: 0; NPY Y1 blocker: 1; NPY1 pot ag: 60*; NPY2 pot ag: 14; NPY-Y1 pot conf: 38; NPY-Y2 counter: 24; NPY-Y1 ag: 25*; NPY-Y2 agonist: 23*; CNGC inh 2: 22*

How did O=C(CCCn1c(=O)[nH]c2ccccc2c1=O)N1CCN(c2ccccn2)CC1 do in these assays?
Wee1 stabilizer: -1; Hsp70 act: 0; NPY Y2 blocker: 0; NPY Y1 blocker: -4; NPY1 pot ag: 11; NPY2 pot ag: 8
